Reference: ChEMBL document CHEMBL1287659, “Phenylmethylene hydantoins as prostate cancer invasion and migration inhibitors. CoMFA approach and QSAR analysis” (Eur J Med Chem, 2010)
The source made the active and inactive calls. No cut-off for these calls is given here.

Experiments:
PC-3 [1] = test: Antimetastatic activity against human PC3 cells at 100 uM after 24 hrs by wound-healing assay; format: functional; conditions: PC-3, 24 h
Procedure, shortened: (§1)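 Scratch wound in PC-3 monolayer. Compounds dissolved in DMSO, added in triplicate, DMSO as vehicle control. Incubation 24 h, serum-starved. Cells then fixed and Diff-Quick stained. Cells migrated into the wound counted in three or more random fields at 400×, mean ± SEM per field. IC50 by nonlinear regression of log concentration versus cells/well.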

PC-3 [2] = test: Antimetastatic activity against human PC3 cells after 24 hrs by wound-healing assay; format: functional, cell-based; conditions: for IC50: PC-3, 24 h; procedure, shortened: as §1
PC-3 [3] = test: Cytotoxicity against human PC3 cells up to 200 uM after 72 hrs by MTT assay; format: functional, cell-based
Procedure, shortened: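 PC-3 cells seeded at 8 × 10³ per well, attached 24 h. Switched to serum-free RPMI with compound at up to 200 µM, 72 h at 37 °C, 5% CO2. MTT added for 4 h, then solubilization/stop solution. Absorbance read at 570 nm; cells/well from a hemocytometer-based standard curve.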

PC-3 [4] = test: Antiinvasive activity against human PC3 cells at 50 uM by cultrex cell invasion assay; format: functional, cell-based
Procedure, shortened: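 Basement membrane extract coated upper chambers (4 h, 37 °C, 5% CO2) seeded with 50,000 PC-3 cells in serum-free RPMI plus compound at 50 µM. Lower chamber: RPMI, 10% FBS, fibronectin and N-formyl-met-leu-phe (10 nM) as chemoattractants. Migration 24 h at 37 °C. Invaded cells loaded with calcein-AM, fluorescence at 485/520 nm, counts from standard curve; n = 3, SD.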

PC-3 [5] = test: Ratio of compound IC50 to 5-(4-(ethylthio)benzylidene)imidazolidine-2,4-dione IC50 for human PC3 cells at 100 uM after 24 hrs by wound-healing assay; format: functional
PC-3 [6] = test: Antimetastatic activity against human PC3 cells at 50 uM after 24 hrs by wound-healing assay; format: functional; conditions: PC-3, 24 h; procedure, shortened: as §1

Question: What does the source list for `CCCOc1c(Br)cc(/C=C2\NC(=O)NC2=O)cc1OC`?
Answer: inhibition at 100 µM (PC-3 [1]): 97.4%; Activity (PC-3 [2]): Dose-dependent effect; IC50 (PC-3 [2]; read-out: IC50): 8.1 µM; IC50 (PC-3 [2]; read-out: pIC50 (converted)): 8.09 µM; Activity (PC-3 [3]): inactive; Activity (PC-3 [4]): Active; Ratio IC50 (PC-3 [5]): 5

Question: With `COc1cc(/C=C2\NC(=O)NC2=O)ccc1OCC(=O)N1CCCC1` as the molecule, how does the inhibition at 100 µM (PC-3 [1]) read?
Answer: The inhibition at 100 µM was 36.3%.

Question: What about the IC50 (PC-3 [2]; read-out: IC50) of the same molecule?
Answer: The IC50 was 86 µM.

Question: What about the IC50 (PC-3 [2]; read-out: pIC50 (converted)) of the same molecule?
Answer: Its IC50 is 85.9 µM.

Question: For `O=C1NC(=O)/C(=C/c2cc(I)c[nH]2)N1`, which IC50 (PC-3 [2]; read-out: pIC50 (converted)) is on record?
Answer: The IC50 was 199 µM.

Question: For `O=C1NC(=O)/C(=C/c2cccc(-c3cccs3)n2)N1`, which IC50 (PC-3 [2]; read-out: pIC50 (converted)) is on record?
Answer: Its IC50 is 32.4 µM.

Question: What about the Activity (PC-3 [4]) of the same molecule?
Answer: The Activity was “Active”.

Question: What does the source list for `CCOc1cc(/C=C2\NC(=O)NC2=O)cc(Br)c1OCC`?
Answer: inhibition at 100 µM (PC-3 [1]): 77.5%; IC50 (PC-3 [2]; read-out: IC50): 35.7 µM; IC50 (PC-3 [2]; read-out: pIC50 (converted)): 35.6 µM; Activity (PC-3 [4]): Active

Question: `O=C1NC(=O)/C(=C/c2cccc3c2OCO3)N1` was tested. Which IC50 (PC-3 [2]; read-out: pIC50 (converted)) did it give?
Answer: Its IC50 is 155 µM.

Question: Which results are given for `CCCOc1ccc(/C=C2\NC(=O)NC2=O)c(OC)c1`?
Answer: inhibition at 100 µM (PC-3 [1]): 23%; IC50 (PC-3 [2]; read-out: IC50): 110 µM; IC50 (PC-3 [2]; read-out: pIC50 (converted)): 110 µM

Question: For `COc1cccc(/C=C2\NC(=O)NC2=O)n1`, which IC50 (PC-3 [2]; read-out: pIC50 (converted)) is on record?
Answer: Its IC50 is 59.8 µM.

Question: For `CCCOc1cc(OC)c(/C=C2\NC(=O)NC2=O)c(OC)c1Cl`, which inhibition at 100 µM (PC-3 [1]) is on record?
Answer: The inhibition at 100 µM was 19%.

Question: What about the IC50 (PC-3 [2]; read-out: IC50) of the same molecule?
Answer: The IC50 was 187 µM.

Question: What about the IC50 (PC-3 [2]; read-out: pIC50 (converted)) of the same molecule?
Answer: Its IC50 is 187 µM.

Question: Which IC50 (PC-3 [2]; read-out: pIC50 (converted)) does the source give for `O=C1NC(=O)/C(=C/c2ccc(O)cn2)N1` here?
Answer: The IC50 was 81.8 µM.

Question: Which results are given for `CC(C)(C)Oc1ccc(/C=C2\NC(=O)NC2=O)cc1`?
Answer: inhibition at 100 µM (PC-3 [1]): 52.7%; IC50 (PC-3 [2]; read-out: IC50): 60.8 µM; IC50 (PC-3 [2]; read-out: pIC50 (converted)): 60.7 µM

Question: For `Cc1nc[nH]c1/C=C1\NC(=O)NC1=O`, which IC50 (PC-3 [2]; read-out: pIC50 (converted)) is on record?
Answer: Its IC50 is 95.1 µM.

Question: With `C#CCOc1c(Cl)cc(/C=C2\NC(=O)NC2=O)cc1OC` as the molecule, how does the inhibition at 100 µM (PC-3 [1]) read?
Answer: The inhibition at 100 µM was 88.8%.

Question: And the IC50 (PC-3 [2]; read-out: IC50)?
Answer: Its IC50 is 21.8 µM.

Question: And the IC50 (PC-3 [2]; read-out: pIC50 (converted))?
Answer: Its IC50 is 21.8 µM.

Question: And the Activity (PC-3 [4])?
Answer: The Activity was “Active”.

Question: `COc1cc(/C=C2\NC(=O)NC2=O)ccc1OCC(=O)c1ccccc1` was tested. Which inhibition at 100 µM (PC-3 [1]) did it give?
Answer: Its inhibition at 100 µM is 91.8%.

Question: What about the IC50 (PC-3 [2]; read-out: IC50) of the same molecule?
Answer: The IC50 was 19.7 µM.

Question: And the IC50 (PC-3 [2]; read-out: pIC50 (converted))?
Answer: Its IC50 is 19.7 µM.

Question: And the Activity (PC-3 [4])?
Answer: Its Activity is “Active”.

Question: For `O=C1NC(=O)/C(=C/c2ccncc2)N1`, which IC50 (PC-3 [2]; read-out: pIC50 (converted)) is on record?
Answer: The IC50 was 178 µM.

Question: For `COc1c(/C=C2\NC(=O)NC2=O)ccc(OC(C)(C)C)c1Cl`, which inhibition at 100 µM (PC-3 [1]) is on record?
Answer: The inhibition at 100 µM was 39%.

Question: What about the IC50 (PC-3 [2]; read-out: IC50) of the same molecule?
Answer: Its IC50 is 91 µM.

Question: What about the IC50 (PC-3 [2]; read-out: pIC50 (converted)) of the same molecule?
Answer: Its IC50 is 91 µM.

Question: With `O=C1NC(=O)/C(=C/c2ccc(OCc3ccc(F)cc3)cc2)N1` as the molecule, how does the inhibition at 100 µM (PC-3 [1]) read?
Answer: Its inhibition at 100 µM is 76.3%.

Question: What about the IC50 (PC-3 [2]; read-out: IC50) of the same molecule?
Answer: Its IC50 is 23.8 µM.

Question: What about the IC50 (PC-3 [2]; read-out: pIC50 (converted)) of the same molecule?
Answer: Its IC50 is 23.8 µM.

Question: And the Activity (PC-3 [4])?
Answer: Its Activity is “Active”.

Question: Which IC50 (PC-3 [2]; read-out: pIC50 (converted)) does the source give for `O=C1NC(=O)/C(=C/c2cnc[nH]2)N1` here?
Answer: The IC50 was 54.2 µM.

Question: For `CCCOc1ccc(/C=C2\NC(=O)NC2=O)c(OCCC)c1`, which inhibition at 100 µM (PC-3 [1]) is on record?
Answer: Its inhibition at 100 µM is 68.4%.

Question: What about the IC50 (PC-3 [2]; read-out: IC50) of the same molecule?
Answer: Its IC50 is 77.1 µM.

Question: What about the IC50 (PC-3 [2]; read-out: pIC50 (converted)) of the same molecule?
Answer: The IC50 was 77.1 µM.

Question: Which IC50 (PC-3 [2]; read-out: IC50) does the source give for `CCSc1ccc(/C=C2\NC(=O)NC2=O)cc1` here?
Answer: Its IC50 is 42.9 µM.

Question: And the IC50 (PC-3 [2]; read-out: pIC50 (converted))?
Answer: Its IC50 is 42.9 µM.

Question: What about the Activity (PC-3 [4]) of the same molecule?
Answer: The Activity was “Active”.

Question: What about the inhibition at 50 µM (PC-3 [6]) of the same molecule?
Answer: The inhibition at 50 µM was 42.9%.

Question: For `O=C1NC(=O)/C(=C/c2c[nH]c3ncccc23)N1`, which IC50 (PC-3 [2]; read-out: pIC50 (converted)) is on record?
Answer: Its IC50 is 49.7 µM.

Question: `O=C1NC(=O)/C(=C/c2ccc(N3CCCC3)cc2)N1` was tested. Which inhibition at 100 µM (PC-3 [1]) did it give?
Answer: Its inhibition at 100 µM is 75.9%.

Question: What about the IC50 (PC-3 [2]; read-out: IC50) of the same molecule?
Answer: Its IC50 is 48.7 µM.

Question: What about the IC50 (PC-3 [2]; read-out: pIC50 (converted)) of the same molecule?
Answer: The IC50 was 48.6 µM.

Question: What about the Activity (PC-3 [4]) of the same molecule?
Answer: Its Activity is “Active”.

Question: Which inhibition at 100 µM (PC-3 [1]) does the source give for `COc1cc(/C=C2\NC(=O)NC2=O)ccc1OCC(=O)N1CCOCC1` here?
Answer: Its inhibition at 100 µM is 33.2%.

Question: What about the IC50 (PC-3 [2]; read-out: IC50) of the same molecule?
Answer: Its IC50 is 94 µM.

Question: What about the IC50 (PC-3 [2]; read-out: pIC50 (converted)) of the same molecule?
Answer: Its IC50 is 94 µM.

Question: With `O=C1NC(=O)/C(=C/c2cccc3c2NCC3)N1` as the molecule, how does the IC50 (PC-3 [2]; read-out: pIC50 (converted)) read?
Answer: The IC50 was 86.5 µM.

Question: For `CSc1ccc(/C=C2\NC(=O)NC2=O)cc1`, which inhibition at 100 µM (PC-3 [1]) is on record?
Answer: The inhibition at 100 µM was 80.9%.

Question: And the IC50 (PC-3 [2]; read-out: IC50)?
Answer: Its IC50 is 44.7 µM.

Question: And the IC50 (PC-3 [2]; read-out: pIC50 (converted))?
Answer: Its IC50 is 44.7 µM.

Question: And the Activity (PC-3 [4])?
Answer: Its Activity is “Active”.

Question: How did the inhibition at 100 µM (PC-3 [1]) turn out when `CC(C)CCOc1ccc(/C=C2\NC(=O)NC2=O)cc1` was run?
Answer: The inhibition at 100 µM was 66.7%.

Question: And the IC50 (PC-3 [2]; read-out: IC50)?
Answer: Its IC50 is 46.1 µM.

Question: And the IC50 (PC-3 [2]; read-out: pIC50 (converted))?
Answer: The IC50 was 46 µM.

Question: With `O=C1NC(=O)/C(=C/c2cc(O)c[nH]2)N1` as the molecule, how does the IC50 (PC-3 [2]; read-out: pIC50 (converted)) read?
Answer: The IC50 was 99.1 µM.

Question: Which inhibition at 100 µM (PC-3 [1]) does the source give for `O=C1NC(=O)/C(=C/c2ccc(O)cc2)N1` [4-HYDROXYPHENYLMETHYLENE HYDANTOIN] here?
Answer: The inhibition at 100 µM was 34%.

Question: And the IC50 (PC-3 [2]; read-out: IC50)?
Answer: The IC50 was 128 µM.

Question: And the IC50 (PC-3 [2]; read-out: pIC50 (converted))?
Answer: Its IC50 is 128 µM.
